Laboratory results taken from ChEMBL document CHEMBL1127070, “Synthesis and binding properties of MK-801 isothiocyanates; (+)-3-isothiocyanato-5-methyl-10,11-dihydro-5H-dibenzo[a,d]cyclohepten- 5,10-imine hydrochloride: a new, potent and selective electrophilic affinity ligand for the NMDA receptor-coupled phencyclidine binding site” (J Med Chem, 1993).

How the values were obtained:
[1] = target: GABA-A receptor; anion channel; experiment: In vitro inhibition of [3H]flunitrazepam displacement from GABA-A receptor; assay type: protein-complex assay, Rattus norvegicus
In short: (§1)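 Reversible and wash-resistant displacement assays used published protocols, with extra washes added to remove unreacted compound. Final radioligand levels were [3H]flunitrazepam 1 nM, (+)-[3H]pentazocine 3 nM, [3H]FOXY 2 nM, [3H]QNB 0.5 nM and [3H]mazindol 5 nM. Test compound went up to 100 μM. Runs were in triplicate, with at least two experiments. Ki came from Cheng-Prusoff.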

[2] = target: Muscarinic acetylcholine receptor; experiment: Tested for in vitro inhibition of the displacement of [3H]quinuclidinyl benzilate muscarinic receptor; assay type: protein assay
Mu-type opioid receptor = Mu-type opioid receptor (Rattus norvegicus, UniProt P33535); experiment: Tested for in vitro inhibition of the displacement of [3H]FOXY from mu opioid receptor; in short: as §1
Chain of Mu-type opioid receptor (P33535 whole entry): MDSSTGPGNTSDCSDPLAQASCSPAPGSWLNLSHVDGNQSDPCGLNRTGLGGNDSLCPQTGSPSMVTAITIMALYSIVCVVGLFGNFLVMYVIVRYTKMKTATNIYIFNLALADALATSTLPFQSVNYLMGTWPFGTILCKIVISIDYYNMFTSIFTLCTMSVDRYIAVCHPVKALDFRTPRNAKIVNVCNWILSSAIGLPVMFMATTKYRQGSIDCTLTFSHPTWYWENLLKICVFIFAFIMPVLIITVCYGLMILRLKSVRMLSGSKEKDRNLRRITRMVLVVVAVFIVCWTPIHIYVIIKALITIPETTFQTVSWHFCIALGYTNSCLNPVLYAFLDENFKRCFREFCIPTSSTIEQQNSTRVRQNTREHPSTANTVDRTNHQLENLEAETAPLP

Glutamate NMDA receptor [3] = experiment: Tested for in vitro inhibition of the displacement of [3H]1-[1-(2-thieny])cyclohexyl] peridine from NMDA receptor; assay type: protein-complex assay
[4] = target: Sodium-dependent dopamine transporter (Rattus norvegicus) (UniProt P23977); experiment: Tested for in vitro inhibition of the displacement of [3H]mazindol from dopamine transporter
Chain of Sodium-dependent dopamine transporter (Rattus norvegicus) (P23977 whole entry, looked up): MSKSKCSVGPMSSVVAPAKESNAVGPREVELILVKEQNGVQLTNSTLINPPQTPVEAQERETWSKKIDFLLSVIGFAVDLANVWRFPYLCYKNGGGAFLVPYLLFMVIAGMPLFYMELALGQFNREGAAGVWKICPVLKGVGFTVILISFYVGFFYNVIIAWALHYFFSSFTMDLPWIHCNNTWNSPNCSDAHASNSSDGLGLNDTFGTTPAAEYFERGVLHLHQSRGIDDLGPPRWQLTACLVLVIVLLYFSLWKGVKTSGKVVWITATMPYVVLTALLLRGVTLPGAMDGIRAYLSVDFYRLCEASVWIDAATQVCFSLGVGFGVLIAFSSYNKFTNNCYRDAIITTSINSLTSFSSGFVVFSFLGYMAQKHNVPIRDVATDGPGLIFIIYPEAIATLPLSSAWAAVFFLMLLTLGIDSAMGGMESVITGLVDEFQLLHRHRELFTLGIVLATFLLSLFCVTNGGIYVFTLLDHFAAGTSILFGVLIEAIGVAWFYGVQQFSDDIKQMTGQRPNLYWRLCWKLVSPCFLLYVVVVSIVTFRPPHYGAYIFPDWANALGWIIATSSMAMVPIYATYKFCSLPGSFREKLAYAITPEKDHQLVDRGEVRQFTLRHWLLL

Glutamate NMDA receptor [5] = experiment: Tested for in vitro inhibition of the displacement of (+)-[3H]dizocilpine from NMDA receptor; assay type: protein-complex assay
In short: (§2)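 Rat brain membranes (Sprague–Dawley, whole brain minus cerebellum) in 5 mM Tris-HCl pH 7.4, washed by repeated 20000g spins. Incubation with 2 nM (+)-[3H]-3, 10 μM glutamate and 10 μM glycine for 90 min at 5 °C. Nonspecific binding defined with 10 μM (+)-3. Filtration, then scintillation counting.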

Glutamate NMDA receptor [6] = experiment: Tested for the inhibition of [3H]dizocilpine binding to N-methyl-D-aspartate (NMDA) receptor-coupled phencyclidine binding site; assay type: protein-complex assay; in short: as §2
[7] = target: Sigma non-opioid intracellular receptor 1 (Rattus norvegicus, UniProt Q9R0C9); experiment: Tested for in vitro inhibition of the displacement of (+)-[3H]pentazocine from sigma opioid receptor; in short: as §1
Chain of Sigma non-opioid intracellular receptor 1 (Q9R0C9 whole entry): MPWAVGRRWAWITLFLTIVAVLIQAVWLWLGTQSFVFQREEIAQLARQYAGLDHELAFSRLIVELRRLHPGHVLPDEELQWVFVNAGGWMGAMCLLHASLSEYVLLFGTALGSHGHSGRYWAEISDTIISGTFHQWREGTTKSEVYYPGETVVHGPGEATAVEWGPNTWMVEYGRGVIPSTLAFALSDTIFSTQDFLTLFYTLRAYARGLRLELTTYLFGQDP

[8] = target: T1, Glutamate NMDA receptor (Rattus norvegicus) (UniProt P35439+Q00959+Q00960+Q00961+Q62645+Q8VHN2+Q9R1M7); experiment: Tested for % inactivation of the displacement of (+)-[3H]dizocilpine from NMDA receptor by 100 nM; assay type: protein-complex assay
In short: (§3)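 Thawed rat brain homogenates pretreated with isothiocyanate for 30 min at 5 °C. Washed three times with buffer containing 100 μM glutamate, 30 μM glycine and 300 μM MgCl2, which removes reversible ligand. Binding of 2 nM (+)-[3H]-3 then measured as in the reversible assay. % inactivation is versus similarly washed untreated controls. Triplicates, mean ± SEM of ≥2 experiments.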

[9] = target: T1, Glutamate NMDA receptor (Rattus norvegicus); experiment: Tested for the % inactivation of [3H]dizocilpine binding to NMDA receptor at 10 uM); assay type: protein-complex assay; in short: as §3
[10] = target: T1, Glutamate NMDA receptor (Rattus norvegicus); experiment: Tested for % inactivation of the displacement of [3H]1-[1-(2-thieny])cyclohexyl] peridine from NMDA receptor by 100 nM; assay type: protein-complex assay
[11] = target: Muscarinic acetylcholine receptor; experiment: Tested for in vitro inhibition of the displacement of [3H]QNB from CNS receptor; assay type: protein assay; in short: as §1

C[C@]12N[C@H](Cc3ccc(N=C=S)cc31)c1ccccc12 (stereo in doubt; (+)-8a) [listing 1 of 2 here]
Ki [1]: > 100000 nM | Ki [2]: > 100000 nM | Ki (Mu-type opioid receptor): > 100000 nM | Ki (Glutamate NMDA receptor [3]): 132 nM | Ki [4]: 6950 nM | Ki (Glutamate NMDA receptor [5]): 37 nM | Ki (Glutamate NMDA receptor [6]): 37 nM | Ki [7]: 4810 nM

S=C=Nc1cccc(C2(N3CCCCC3)CCCCC2)c1
Ki (Glutamate NMDA receptor [6]): 535 nM

C[C@]12N[C@H](Cc3ccc(N=C=S)cc31)c1ccccc12 (stereo in doubt; (+)-8a) [listing 2 of 2 here]
Activity [8]: 53% | Activity [9]: 56% | Activity [10]: 50%

C[C@]12N[C@H](Cc3ccccc31)c1ccccc12 [DIZOCILPINE]
Ki [1]: > 100000 nM | Ki (Mu-type opioid receptor): > 100000 nM | Ki [4]: 40900 nM | Ki [11]: > 100000 nM

C[C@]12N[C@H](Cc3ccc(N=C=S)cc31)c1ccccc12 (stereo in doubt; (-)-8a)
Ki (Glutamate NMDA receptor [6]): 838 nM

CC[C@]1(c2cccc(N=C=S)c2)OC[C@H]([C@@H]2CCCCN2)O1
Activity [9]: 55% | Ki (Glutamate NMDA receptor [6]): 94 nM

C[C@]12N[C@H](Cc3cc(N=C=S)ccc31)c1ccccc12
Ki (Glutamate NMDA receptor [6]): 843 nM
